According to ChEMBL document CHEMBL4689842, “EUbOPEN Chemogenomics Library wave 1” (2021):

Test system: HEK-293T
Experiment: Multiplex assay against HEK293T;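 on Population Tubulin-Different-Phenotype (%): share of the cells with healthy nuclei that show this phenotype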
Format: toxicity, cell-based
Details: human
In short: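 Live cells carried four stains from seeding: Hoechst33342, BioTracker Green Microtubule Cytoskeleton Dye, MitoTracker Red and Annexin V Alexa Fluor 680. They were imaged on a CQ1 microscope at 37°C and 5% CO2 after compound addition. Using CellPathfinder machine-learning gating, cells were split into Hoechst high-intensity objects or normal cells, normal cells into healthy, pyknosed or fragmented nuclei, and pyknosed cells into mitotic or apoptotic; tubulin, mitochondrial-mass and membrane-permeability phenotypes are per cents of healthy-nucleus cells.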

[1] = 12 h, 1 µM, compound concentration 1 uM, replicate 1
[2] = 12 h, 1 µM, compound concentration 1 uM, replicate 2
[3] = 12 h, 10 µM, compound concentration 10 uM, replicate 1
[4] = 12 h, 10 µM, compound concentration 10 uM, replicate 2
[5] = 24 h, 1 µM, compound concentration 1 uM, replicate 1
[6] = 24 h, 1 µM, compound concentration 1 uM, replicate 2
[7] = 24 h, 10 µM, compound concentration 10 uM, replicate 1
[8] = 24 h, 10 µM, compound concentration 10 uM, replicate 2
[9] = 48 h, 1 µM, compound concentration 1 uM, replicate 1
[10] = 48 h, 1 µM, compound concentration 1 uM, replicate 2
[11] = 48 h, 10 µM, compound concentration 10 uM, replicate 1
[12] = 48 h, 10 µM, compound concentration 10 uM, replicate 2

O=C(Nc1ccc(-c2ccnc(Nc3ccc(N4CCOCC4)cc3)n2)cc1)[C@@H]1CCCN1
Population Apoptotic (%) [1]: 46%
Population Fragmented Nuclei (%) [1]: 9%
Population Healthy Nuclei (%) [1]: 34%
Population Hoechst High Intensity Objects (%) [1]: 11%
Population Membrane Permeable-Phenotype (%) [1]: 2%
Population Mitochondria Different-Phenotype (%) [1]: 77%
Population Mitotic Cells (%) [1]: 53%
Population Normal (%) [1]: 88%
Population Pyknosed Nuclei (%) [1]: 56%
Population Tubulin-Different-Phenotype (%) [1]: 50%
Total Cell Count [1]: 289
Population Apoptotic (%) [2]: 13%
Population Fragmented Nuclei (%) [2]: 2%
Population Healthy Nuclei (%) [2]: 45%
Population Hoechst High Intensity Objects (%) [2]: 4%
Population Membrane Permeable-Phenotype (%) [2]: 12%
Population Mitochondria Different-Phenotype (%) [2]: 19%
Population Mitotic Cells (%) [2]: 86%
Population Normal (%) [2]: 95%
Population Pyknosed Nuclei (%) [2]: 51%
Population Tubulin-Different-Phenotype (%) [2]: 30%
Total Cell Count [2]: 246
Population Apoptotic (%) [3]: 54%
Population Fragmented Nuclei (%) [3]: 16%
Population Healthy Nuclei (%) [3]: 17%
Population Hoechst High Intensity Objects (%) [3]: 18%
Population Membrane Permeable-Phenotype (%) [3]: 0%
Population Mitochondria Different-Phenotype (%) [3]: 96%
Population Mitotic Cells (%) [3]: 45%
Population Normal (%) [3]: 81%
Population Pyknosed Nuclei (%) [3]: 65%
Population Tubulin-Different-Phenotype (%) [3]: 100%
Total Cell Count [3]: 232
Population Apoptotic (%) [4]: 27%
Population Fragmented Nuclei (%) [4]: 12%
Population Healthy Nuclei (%) [4]: 15%
Population Hoechst High Intensity Objects (%) [4]: 4%
Population Membrane Permeable-Phenotype (%) [4]: 12%
Population Mitochondria Different-Phenotype (%) [4]: 62%
Population Mitotic Cells (%) [4]: 72%
Population Normal (%) [4]: 95%
Population Pyknosed Nuclei (%) [4]: 72%
Population Tubulin-Different-Phenotype (%) [4]: 91%
Total Cell Count [4]: 163
Population Apoptotic (%) [5]: 51%
Population Fragmented Nuclei (%) [5]: 10%
Population Healthy Nuclei (%) [5]: 52%
Population Hoechst High Intensity Objects (%) [5]: 12%
Population Membrane Permeable-Phenotype (%) [5]: 1%
Population Mitochondria Different-Phenotype (%) [5]: 75%
Population Mitotic Cells (%) [5]: 48%
Population Normal (%) [5]: 87%
Population Pyknosed Nuclei (%) [5]: 36%
Population Tubulin-Different-Phenotype (%) [5]: 51%
Total Cell Count [5]: 337
Population Apoptotic (%) [6]: 17%
Population Fragmented Nuclei (%) [6]: 3%
Population Healthy Nuclei (%) [6]: 63%
Population Hoechst High Intensity Objects (%) [6]: 3%
Population Membrane Permeable-Phenotype (%) [6]: 6%
Population Mitochondria Different-Phenotype (%) [6]: 21%
Population Mitotic Cells (%) [6]: 82%
Population Normal (%) [6]: 96%
Population Pyknosed Nuclei (%) [6]: 32%
Population Tubulin-Different-Phenotype (%) [6]: 46%
Total Cell Count [6]: 303
Population Apoptotic (%) [7]: 57%
Population Fragmented Nuclei (%) [7]: 18%
Population Healthy Nuclei (%) [7]: 24%
Population Hoechst High Intensity Objects (%) [7]: 12%
Population Membrane Permeable-Phenotype (%) [7]: 1%
Population Mitochondria Different-Phenotype (%) [7]: 98%
Population Mitotic Cells (%) [7]: 42%
Population Normal (%) [7]: 87%
Population Pyknosed Nuclei (%) [7]: 56%
Population Tubulin-Different-Phenotype (%) [7]: 98%
Total Cell Count [7]: 242
Population Apoptotic (%) [8]: 32%
Population Fragmented Nuclei (%) [8]: 7%
Population Healthy Nuclei (%) [8]: 38%
Population Hoechst High Intensity Objects (%) [8]: 4%
Population Membrane Permeable-Phenotype (%) [8]: 7%
Population Mitochondria Different-Phenotype (%) [8]: 56%
Population Mitotic Cells (%) [8]: 67%
Population Normal (%) [8]: 95%
Population Pyknosed Nuclei (%) [8]: 53%
Population Tubulin-Different-Phenotype (%) [8]: 88%
Total Cell Count [8]: 186
Population Apoptotic (%) [9]: 48%
Population Fragmented Nuclei (%) [9]: 10%
Population Healthy Nuclei (%) [9]: 71%
Population Hoechst High Intensity Objects (%) [9]: 7%
Population Membrane Permeable-Phenotype (%) [9]: 3%
Population Mitochondria Different-Phenotype (%) [9]: 31%
Population Mitotic Cells (%) [9]: 51%
Population Normal (%) [9]: 92%
Population Pyknosed Nuclei (%) [9]: 17%
Population Tubulin-Different-Phenotype (%) [9]: 33%
Total Cell Count [9]: 482
Population Apoptotic (%) [10]: 10%
Population Fragmented Nuclei (%) [10]: 4%
Population Healthy Nuclei (%) [10]: 84%
Population Hoechst High Intensity Objects (%) [10]: 3%
Population Membrane Permeable-Phenotype (%) [10]: 4%
Population Mitochondria Different-Phenotype (%) [10]: 6%
Population Mitotic Cells (%) [10]: 90%
Population Normal (%) [10]: 96%
Population Pyknosed Nuclei (%) [10]: 10%
Population Tubulin-Different-Phenotype (%) [10]: 25%
Total Cell Count [10]: 495
Population Apoptotic (%) [11]: 49%
Population Fragmented Nuclei (%) [11]: 22%
Population Healthy Nuclei (%) [11]: 48%
Population Hoechst High Intensity Objects (%) [11]: 8%
Population Membrane Permeable-Phenotype (%) [11]: 4%
Population Mitochondria Different-Phenotype (%) [11]: 84%
Population Mitotic Cells (%) [11]: 50%
Population Normal (%) [11]: 91%
Population Pyknosed Nuclei (%) [11]: 29%
Population Tubulin-Different-Phenotype (%) [11]: 95%
Total Cell Count [11]: 271
Population Apoptotic (%) [12]: 36%
Population Fragmented Nuclei (%) [12]: 10%
Population Healthy Nuclei (%) [12]: 60%
Population Hoechst High Intensity Objects (%) [12]: 5%
Population Membrane Permeable-Phenotype (%) [12]: 10%
Population Mitochondria Different-Phenotype (%) [12]: 38%
Population Mitotic Cells (%) [12]: 63%
Population Normal (%) [12]: 94%
Population Tubulin-Different-Phenotype (%) [12]: 81%
Total Cell Count [12]: 246
